{
  "source": "ChEMBL document CHEMBL5303300",
  "about": "“EUbOPEN Chemogenomics Library - Multiplex” (2023)",
  "key": {"U2OS": {"test_system": "U2OS", "experiment": "Multiplex assay against U2OS", "type": "toxicity, cell-based", "conditions": "human, number of replicates 2", "in_short": "(§1)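 At seeding, live cells were stained with Hoechst33342, BioTracker Green Microtubule Cytoskeleton Dye, MitoTracker Red and Annexin V Alexa Fluor 680. After compound addition they were imaged on a CQ1 microscope at 37°C and 5% CO2, and CellPathfinder machine-learning gating sorted them into Hoechst high-intensity objects or normal cells, with normal cells further split into healthy, pyknosed or fragmented nuclei and pyknosed cells into mitotic or apoptotic. Tubulin, mitochondrial-mass and membrane-permeability phenotypes are given as per cents of cells with healthy nuclei.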"}, "HEK-293T": {"test_system": "HEK-293T", "experiment": "Multiplex assay against HEK293T", "type": "toxicity, cell-based", "conditions": "human, number of replicates 2", "in_short": "as §1"}, "[1]": {"conditions": "12 h, 1 µM, compound concentration 1 uM"}, "[2]": {"conditions": "12 h, 10 µM, compound concentration 10 uM"}, "[3]": {"conditions": "24 h, 1 µM, compound concentration 1 uM"}, "[4]": {"conditions": "24 h, 10 µM, compound concentration 10 uM"}, "[5]": {"conditions": "48 h, 1 µM, compound concentration 1 uM"}, "[6]": {"conditions": "48 h, 10 µM, compound concentration 10 uM"}},
  "note": "Values joined by “and” are separate entries in the source; they are usually repeats but may differ in a detail not shown here. Equal entries are not always repeated.",
  "data": [
    {"smiles": "COc1ccccc1-c1cc(Nc2cccc(CS(N)(=O)=O)c2)ncn1", "values": [
      {"measurement": "Population Apoptotic (%)", "setting": "U2OS; [1]", "value": "75% and 86%"},
      {"measurement": "Population Fragmented Nuclei (%)", "setting": "U2OS; [1]", "value": "13% and 5%"},
      {"measurement": "Population Healthy Nuclei (%)", "setting": "U2OS; [1]", "value": "75% and 84%"},
      {"measurement": "Population Hoechst High Intensity Objects (%)", "setting": "U2OS; [1]", "value": 0, "unit": "%"},
      {"measurement": "Population Membrane Permeable-Phenotype (%)", "setting": "U2OS; [1]", "value": "7% and 3%"},
      {"measurement": "Population Mitochondria Different-Phenotype (%)", "setting": "U2OS; [1]", "value": "0% and 1%"},
      {"measurement": "Population Mitotic Cells (%)", "setting": "U2OS; [1]", "value": "25% and 13%"},
      {"measurement": "Population Normal (%)", "setting": "U2OS; [1]", "value": 100, "unit": "%"},
      {"measurement": "Population Pyknosed Nuclei (%)", "setting": "U2OS; [1]", "value": "11% and 10%"},
      {"measurement": "Population Tubulin-Different-Phenotype (%)", "setting": "U2OS; [1]", "value": "62% and 80%"},
      {"measurement": "Population Apoptotic (%)", "setting": "U2OS; [2]", "value": "63% and 66%"},
      {"measurement": "Population Healthy Nuclei (%)", "setting": "U2OS; [2]", "value": "82% and 50%"},
      {"measurement": "Population Hoechst High Intensity Objects (%)", "setting": "U2OS; [2]", "value": 0, "unit": "%"},
      {"measurement": "Population Mitochondria Different-Phenotype (%)", "setting": "U2OS; [2]", "value": "1% and 0%"},
      {"measurement": "Population Mitotic Cells (%)", "setting": "U2OS; [2]", "value": "36% and 33%"},
      {"measurement": "Population Normal (%)", "setting": "U2OS; [2]", "value": 100, "unit": "%"},
      {"measurement": "Population Pyknosed Nuclei (%)", "setting": "U2OS; [2]", "value": "12% and 13%"},
      {"measurement": "Population Tubulin-Different-Phenotype (%)", "setting": "U2OS; [2]", "value": "72% and 34%"},
      {"measurement": "Population Apoptotic (%)", "setting": "U2OS; [3]", "value": "80% and 86%"},
      {"measurement": "Population Healthy Nuclei (%)", "setting": "U2OS; [3]", "value": "70% and 88%"},
      {"measurement": "Population Hoechst High Intensity Objects (%)", "setting": "U2OS; [3]", "value": 0, "unit": "%"},
      {"measurement": "Population Membrane Permeable-Phenotype (%)", "setting": "U2OS; [3]", "value": "2% and 1%"},
      {"measurement": "Population Mitochondria Different-Phenotype (%)", "setting": "U2OS; [3]", "value": "2% and 0%"},
      {"measurement": "Population Mitotic Cells (%)", "setting": "U2OS; [3]", "value": "20% and 13%"},
      {"measurement": "Population Normal (%)", "setting": "U2OS; [3]", "value": 100, "unit": "%"},
      {"measurement": "Population Pyknosed Nuclei (%)", "setting": "U2OS; [3]", "value": "8% and 7%"},
      {"measurement": "Population Tubulin-Different-Phenotype (%)", "setting": "U2OS; [3]", "value": "51% and 77%"},
      {"measurement": "Population Apoptotic (%)", "setting": "U2OS; [4]", "value": 80, "unit": "%"},
      {"measurement": "Population Healthy Nuclei (%)", "setting": "U2OS; [4]", "value": "79% and 62%"},
      {"measurement": "Population Hoechst High Intensity Objects (%)", "setting": "U2OS; [4]", "value": 0, "unit": "%"},
      {"measurement": "Population Mitochondria Different-Phenotype (%)", "setting": "U2OS; [4]", "value": "1% and 11%"},
      {"measurement": "Population Mitotic Cells (%)", "setting": "U2OS; [4]", "value": "19% and 20%"},
      {"measurement": "Population Normal (%)", "setting": "U2OS; [4]", "value": 100, "unit": "%"},
      {"measurement": "Population Pyknosed Nuclei (%)", "setting": "U2OS; [4]", "value": "16% and 18%"},
      {"measurement": "Population Tubulin-Different-Phenotype (%)", "setting": "U2OS; [4]", "value": "76% and 50%"},
      {"measurement": "Population Apoptotic (%)", "setting": "U2OS; [5]", "value": "75% and 83%"},
      {"measurement": "Population Fragmented Nuclei (%)", "setting": "U2OS; [5]", "value": "13% and 4%"},
      {"measurement": "Population Healthy Nuclei (%)", "setting": "U2OS; [5]", "value": "77% and 88%"},
      {"measurement": "Population Hoechst High Intensity Objects (%)", "setting": "U2OS; [5]", "value": 0, "unit": "%"},
      {"measurement": "Population Membrane Permeable-Phenotype (%)", "setting": "U2OS; [5]", "value": "8% and 1%"},
      {"measurement": "Population Mitochondria Different-Phenotype (%)", "setting": "U2OS; [5]", "value": 0, "unit": "%"},
      {"measurement": "Population Mitotic Cells (%)", "setting": "U2OS; [5]", "value": "25% and 16%"},
      {"measurement": "Population Normal (%)", "setting": "U2OS; [5]", "value": 100, "unit": "%"},
      {"measurement": "Population Pyknosed Nuclei (%)", "setting": "U2OS; [5]", "value": "9% and 7%"},
      {"measurement": "Population Tubulin-Different-Phenotype (%)", "setting": "U2OS; [5]", "value": "75% and 78%"},
      {"measurement": "Population Apoptotic (%)", "setting": "U2OS; [6]", "value": "66% and 77%"},
      {"measurement": "Population Fragmented Nuclei (%)", "setting": "U2OS; [6]", "value": "18% and 7%"},
      {"measurement": "Population Healthy Nuclei (%)", "setting": "U2OS; [6]", "value": "60% and 73%"},
      {"measurement": "Population Hoechst High Intensity Objects (%)", "setting": "U2OS; [6]", "value": 0, "unit": "%"},
      {"measurement": "Population Membrane Permeable-Phenotype (%)", "setting": "U2OS; [6]", "value": "8% and 6%"},
      {"measurement": "Population Mitochondria Different-Phenotype (%)", "setting": "U2OS; [6]", "value": "6% and 3%"},
      {"measurement": "Population Mitotic Cells (%)", "setting": "U2OS; [6]", "value": "33% and 22%"},
      {"measurement": "Population Normal (%)", "setting": "U2OS; [6]", "value": 100, "unit": "%"},
      {"measurement": "Population Pyknosed Nuclei (%)", "setting": "U2OS; [6]", "value": "20% and 18%"},
      {"measurement": "Population Tubulin-Different-Phenotype (%)", "setting": "U2OS; [6]", "value": "55% and 73%"},
      {"measurement": "Population Apoptotic (%)", "setting": "HEK-293T; [1]", "value": "35% and 36%"},
      {"measurement": "Population Fragmented Nuclei (%)", "setting": "HEK-293T; [1]", "value": "4% and 2%"},
      {"measurement": "Population Healthy Nuclei (%)", "setting": "HEK-293T; [1]", "value": 85, "unit": "%"},
      {"measurement": "Population Hoechst High Intensity Objects (%)", "setting": "HEK-293T; [1]", "value": "6% and 7%"},
      {"measurement": "Population Membrane Permeable-Phenotype (%)", "setting": "HEK-293T; [1]", "value": "3% and 5%"},
      {"measurement": "Population Mitochondria Different-Phenotype (%)", "setting": "HEK-293T; [1]", "value": "15% and 14%"},
      {"measurement": "Population Mitotic Cells (%)", "setting": "HEK-293T; [1]", "value": 64, "unit": "%"},
      {"measurement": "Population Normal (%)", "setting": "HEK-293T; [1]", "value": "93% and 92%"},
      {"measurement": "Population Pyknosed Nuclei (%)", "setting": "HEK-293T; [1]", "value": "10% and 12%"},
      {"measurement": "Population Tubulin-Different-Phenotype (%)", "setting": "HEK-293T; [1]", "value": "56% and 48%"},
      {"measurement": "Total Cell Count", "setting": "HEK-293T; [1]", "value": "807 and 675"},
      {"measurement": "Population Apoptotic (%)", "setting": "HEK-293T; [2]", "value": "32% and 34%"},
      {"measurement": "Population Fragmented Nuclei (%)", "setting": "HEK-293T; [2]", "value": "4% and 5%"},
      {"measurement": "Population Healthy Nuclei (%)", "setting": "HEK-293T; [2]", "value": "87% and 84%"},
      {"measurement": "Population Hoechst High Intensity Objects (%)", "setting": "HEK-293T; [2]", "value": 7, "unit": "%"},
      {"measurement": "Population Membrane Permeable-Phenotype (%)", "setting": "HEK-293T; [2]", "value": 3, "unit": "%"},
      {"measurement": "Population Mitochondria Different-Phenotype (%)", "setting": "HEK-293T; [2]", "value": "26% and 28%"},
      {"measurement": "Population Mitotic Cells (%)", "setting": "HEK-293T; [2]", "value": "67% and 65%"},
      {"measurement": "Population Normal (%)", "setting": "HEK-293T; [2]", "value": 92, "unit": "%"},
      {"measurement": "Population Pyknosed Nuclei (%)", "setting": "HEK-293T; [2]", "value": "8% and 10%"},
      {"measurement": "Population Tubulin-Different-Phenotype (%)", "setting": "HEK-293T; [2]", "value": "61% and 74%"},
      {"measurement": "Total Cell Count", "setting": "HEK-293T; [2]", "value": "665 and 582"},
      {"measurement": "Population Apoptotic (%)", "setting": "HEK-293T; [3]", "value": "35% and 34%"},
      {"measurement": "Population Fragmented Nuclei (%)", "setting": "HEK-293T; [3]", "value": "5% and 4%"},
      {"measurement": "Population Healthy Nuclei (%)", "setting": "HEK-293T; [3]", "value": "86% and 88%"},
      {"measurement": "Population Hoechst High Intensity Objects (%)", "setting": "HEK-293T; [3]", "value": "6% and 8%"},
      {"measurement": "Population Membrane Permeable-Phenotype (%)", "setting": "HEK-293T; [3]", "value": "3% and 2%"},
      {"measurement": "Population Mitochondria Different-Phenotype (%)", "setting": "HEK-293T; [3]", "value": "4% and 5%"},
      {"measurement": "Population Mitotic Cells (%)", "setting": "HEK-293T; [3]", "value": "64% and 65%"},
      {"measurement": "Population Normal (%)", "setting": "HEK-293T; [3]", "value": "93% and 91%"},
      {"measurement": "Population Pyknosed Nuclei (%)", "setting": "HEK-293T; [3]", "value": 7, "unit": "%"},
      {"measurement": "Population Tubulin-Different-Phenotype (%)", "setting": "HEK-293T; [3]", "value": 36, "unit": "%"},
      {"measurement": "Total Cell Count", "setting": "HEK-293T; [3]", "value": "1151 and 990"},
      {"measurement": "Population Apoptotic (%)", "setting": "HEK-293T; [4]", "value": "47% and 40%"},
      {"measurement": "Population Fragmented Nuclei (%)", "setting": "HEK-293T; [4]", "value": "2% and 1%"},
      {"measurement": "Population Healthy Nuclei (%)", "setting": "HEK-293T; [4]", "value": 90, "unit": "%"},
      {"measurement": "Population Hoechst High Intensity Objects (%)", "setting": "HEK-293T; [4]", "value": "4% and 5%"},
      {"measurement": "Population Membrane Permeable-Phenotype (%)", "setting": "HEK-293T; [4]", "value": "5% and 6%"}
    ]}
  ]
}
